# Platelet DG rel – inhibitors of platelet dense granule secretion, primary screen, cell-based, MLPCN, human platelets; human platelet-rich plasma, SFLLRN dense granule ATP release, luminescence; 0.22% of 300,000 active; inhibition, %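 (compounds screened at 7.5 µM in platelet-rich plasma)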;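 active means mean replicate score, as percent of positive control, at or above 50; inconclusive means mean below 50 but at least one replicate at or above 50; inactive means mean and every replicate below 50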
# Myeloid diff 2 – induction of myeloid progenitor differentiation, primary screen, cell-based, flow cytometry, MLPCN library. ER-HoxA9 myeloid progenitors, lysozyme-GFP differentiation. calls only at 10 µM. 1% of 360,000 active;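 active means normalized GFP-positive differentiation at or above the plate's own cutoff, the solvent-only control mean plus 3 SD; inconclusive means no clear call, values can overlap the other calls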;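 further: cells exposed to compound for four days before flow analysis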
# SENP1 inh – human SENP1 catalytic domain inhibitors, primary screen, biochemical, FRET, uHTS. Sentrin-specific protease 1 (Homo sapiens), Q9P0U3. recombinant SENP1 catalytic domain, CyPet-SUMO1-YPet FRET cleavage. inhibition, % at 10 µM. 0.21% of 360,000 active;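 active means inhibition at least 30% at 10 µM, raw YFP signal under a set limit, fluorescence ratio 0.5 to 1.5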;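 further: 0% = enzyme with DMSO and 100% = no enzyme wells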
#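 System: Recombinant human SENP1 catalytic domain, His6-tagged | Incubation: Enzyme reaction for 50 min at room temperature, dark | Medium: Tris pH 8 with BME, BSA, NP40 and catalase | Also added: 25 nM SUMO1 FRET substrate | Compound: 10 µM single point, 0.5% DMSO | Measured by: FRET fluorescence in CFP and YFP emission channels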
# VLA-4 inh – inhibition in human VLA-4 binding assay, primary screen, VLA-4 allosteric modulator project, MLPCN library, flow cytometry, VLA-4 expressing cells; inhibition, % (about 7 µM as worked out from the volumes in the protocol); AID 2557, 2010; Integrin alpha-4 (Homo sapiens), P13612; 0.2% of 330,000 active; ligand binding flow cytometry; in the data active means inhibition above about 50%
# Target sequence (P13612 whole entry, looked up): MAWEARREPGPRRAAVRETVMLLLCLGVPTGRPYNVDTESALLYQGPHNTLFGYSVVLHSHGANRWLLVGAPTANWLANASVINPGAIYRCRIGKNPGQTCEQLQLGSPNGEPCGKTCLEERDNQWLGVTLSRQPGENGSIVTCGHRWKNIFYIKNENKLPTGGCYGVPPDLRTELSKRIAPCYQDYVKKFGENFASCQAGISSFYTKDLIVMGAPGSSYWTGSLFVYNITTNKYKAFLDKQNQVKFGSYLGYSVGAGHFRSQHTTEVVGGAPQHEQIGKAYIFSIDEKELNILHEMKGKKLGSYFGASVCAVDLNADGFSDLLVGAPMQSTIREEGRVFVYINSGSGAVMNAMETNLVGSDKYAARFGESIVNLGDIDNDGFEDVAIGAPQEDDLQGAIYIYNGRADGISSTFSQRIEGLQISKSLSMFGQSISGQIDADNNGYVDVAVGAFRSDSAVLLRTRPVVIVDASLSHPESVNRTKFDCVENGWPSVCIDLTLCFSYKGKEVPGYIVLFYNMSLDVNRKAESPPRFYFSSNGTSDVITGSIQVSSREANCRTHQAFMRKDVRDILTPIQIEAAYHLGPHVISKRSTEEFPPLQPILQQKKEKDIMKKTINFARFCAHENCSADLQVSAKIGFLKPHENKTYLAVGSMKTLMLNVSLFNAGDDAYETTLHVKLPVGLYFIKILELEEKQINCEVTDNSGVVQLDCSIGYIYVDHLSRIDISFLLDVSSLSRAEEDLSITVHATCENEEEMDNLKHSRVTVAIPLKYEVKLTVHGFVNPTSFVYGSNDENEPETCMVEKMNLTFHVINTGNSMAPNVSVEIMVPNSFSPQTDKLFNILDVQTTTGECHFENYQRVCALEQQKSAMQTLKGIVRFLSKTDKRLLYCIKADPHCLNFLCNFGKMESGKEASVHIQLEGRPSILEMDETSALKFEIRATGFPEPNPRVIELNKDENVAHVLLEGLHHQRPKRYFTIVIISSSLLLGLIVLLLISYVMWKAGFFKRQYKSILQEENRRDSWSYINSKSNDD
# SENP1 inh conf – human SENP1 catalytic domain inhibitors, confirmation, biochemical, FRET endpoint, single concentration; AID 651678, 2012; 34% of 520 active; shares compounds with SENP1 inh; inhibition, % at 10 µM; recombinant SENP1, CyPet-SUMO1-YPet FRET cleavage; in the data active means inhibition mostly above about 35%, no sharp cut-off; inactive means mostly below about 32%;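 further: 0% = enzyme with DMSO and 100% = no enzyme control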
# SENP1 kinetic – human SENP1 catalytic domain inhibitors, confirmation, biochemical, kinetic FRET, single concentration | shares compounds with SENP1 inh | AID 651690, 2012 | 26% of 520 active | recombinant SENP1, CyPet-SUMO1-YPet FRET kinetic cleavage | inhibition, % at 10 µM; in the data active means inhibition mostly above about 32%, no sharp cut-off; inactive means mostly below about 29%;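 further: 0% = DMSO with enzyme and 100% = no enzyme substrate only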
# The depositor's hits bear a star; i = inactive; ? = inconclusive; / = not tested or not shown. Only some compounds are listed: those with a hit (about 1.5% of all), similar ones and a draw of the others.
SMILES,Platelet DG rel,Myeloid diff 2,SENP1 inh,VLA-4 inh,SENP1 inh conf,SENP1 kinetic
O=C(O)c1cccc2c1-c1ccc(Cl)cc1C2=O,/,i,1.0,/,/,/
O=CNc1ccc2c(c1)Cc1cc([N+](=O)[O-])ccc1-2,/,?,48.3*,/,26.8,19.9
Cc1ccc(C)c(NC(=O)Cc2nc(CNCC(C)C)cs2)c1,11.6,/,3.4,4.9,/,/
Fc1ccc(-c2cc(-c3nnc4n3CCCCC4)c3ccccc3n2)cc1,7.6,i,0.0,-3.8,/,/
N=c1occ(C(=O)c2cc(F)ccc2O)cc1C(=O)NC1CCCCC1,-1.8,i,30.3*,6.6,6.2,13.1
COc1ccc(-n2c(Cc3cc(=O)[nH]c(=O)[nH]3)nnc2SCC(=O)Nc2ccccc2)cc1,9.3,i,2.9,-28.4,/,/
CCOC(=O)N(C)c1c(CC)nc2c(OCc3cc(Cl)cc(Cl)c3)cccn12,/,i,-2.6,/,/,/
COc1ccc(CN(C)C(=O)C(Cc2ccccc2)NC(=O)c2ccccc2)cc1F (stereo not given),/,i,-0.6,/,/,/
CC(C)C(=O)Nc1nnc(S(=O)(=O)N2CCc3ccccc32)s1,22.1,i,-4.9,-6.7,/,/
O=C1c2cccc3cc([N+](=O)[O-])cc(c23)C(=O)N1c1ccccc1O,-0.3,i,39.8*,-6.2,17.5,10.3
Cc1ccc(S(=O)(=O)NCCC(=O)NNC(=O)c2ccccc2O)cc1C,-21.5,i,-0.5,5.9,/,/
Cc1ccc(Nc2nc(N)nc(COC(=O)C3=COCCO3)n2)cc1,/,i,0.0,5.9,/,/
COc1ccccc1Nc1ccc([N+](=O)[O-])cc1N,0.1,i,49.4*,-12.8,29.4,17.1
Cc1cc(-c2ccccc2)nc(=O)[nH]1,-3.1,i,35.0*,14.3,1.4,12.9
CCN=c1scc(-c2cccs2)n1/N=C/c1cc(OC)ccc1O,/,i,52.1*,-25.7,146.2*,82.3*
Nc1ccc(C2CCCc3nonc32)c2nonc12 (stereo not given),-5.1,i,35.0*,-8.2,51.2*,28.1
CN(C)c1cc[n+](CC(=O)c2ccc(Br)cc2)cc1,9.0,i,-0.5,-8.1,/,/
COC(=O)c1c(NC(=O)c2ccccc2)sc(C(=O)c2ccccc2)c1C,-1.5,i,42.6*,14.3,23.5*,34.2*
COc1cc(/C=C2\CCCc3c2nc2ccccc2c3C(=O)O)cc(Br)c1O,-20.9,/,56.0*,0.1,97.0*,66.9*
COC(=O)CSc1nc2cc(OC)ccc2cc1C#N,2.8,i,37.4*,-13.4,16.4,3.0
Oc1ccc(Cl)cc1C1=Nc2ccccc2N=C(c2ccco2)C1,1.2,i,67.4*,3.4,63.8*,52.2*
Brc1ccc(-c2nc3ncccn3c2Nc2ccc3c(c2)OCCO3)o1,-0.6,i,34.6*,25.1,9.5,3.4
CCCCn1c(N)c(N(CCC(C)C)C(=O)Cc2ccc(S(=O)(=O)N3CCOCC3)s2)c(=O)[nH]c1=O,27.5,i,-11.4,-0.4,/,/
NC(N)=NCCCS(=O)(=O)Nc1ccc(Nc2c3ccccc3nc3cc([N+](=O)[O-])ccc23)cc1,/,/,51.2*,/,34.9,6.5
CC1CC(C)CN(C(=O)c2ccc(S(=O)(=O)N3CC(C)CC(C)C3)cc2)C1 (stereo not given),6.8,i,-2.7,-1.1,/,/
SMILES,Platelet DG rel,Myeloid diff 2,SENP1 inh,VLA-4 inh,SENP1 inh conf,SENP1 kinetic
COc1ccccc1C1C2=C(N=c3s/c(=C/c4cccc(OCC(=O)O)c4)c(=O)n31)c1ccccc1CC2 (stereo not given),/,i,35.6*,-17.6,44.3*,20.6
CC1(C)C2CCC1(C)C(OC(=O)CC(=O)O)C2 (stereo not given),2.6,/,/,-7.4,/,/
Cc1ccc(-c2nc3ncccn3c2Nc2ccc3c(c2)OCCO3)o1,2.4,i,53.1*,1.1,18.8,13.8
Nc1nc(N)c2sc3nc(C(F)(F)F)cc(C(F)(F)F)c3c2n1,4.6,i,67.9*,-5.8,34.5*,25.2
CSc1nnc(C(C)(C)C)c(=O)n1/N=C/c1c(O)ccc2ccccc12,3.7,i,33.1*,12.2,-6.7,3.0
CN1CCN(C2=Nc3c(Cl)cc(Cl)c4cccc2c34)CC1,2.3,i,82.2*,-110.5,101.0*,56.7*
Cc1cccc(-c2noc(-c3cc4ccccc4oc3=O)n2)c1,4.6,i,51.1*,7.7,-0.2,6.4
CC(=O)Nc1ccc2c(c1)NC(=O)CC2,5.1,i,0.1,-5.3,/,/
Cc1cc(NC(=O)CSc2nc3c(C)ccc(C)c3cc2C#N)no1,8.2,i,68.2*,7.4,15.4,11.8
CCSc1ncc(Cl)c(C(=O)Nc2sc3c(c2C(=O)NCc2cccnc2)CCCC3)n1,2.5,?,40.6*,-18.9,61.9*,43.7*
CCCC[C@@H]1CNCCN1CCCc1cc(OC)c(OC)c(OC)c1,-1.0,i,2.9,0.3,/,/
COc1ccc(NC(=O)C2CCCN(C(=O)c3ccc(Cl)cc3)C2)cc1S(=O)(=O)N(C)C (stereo not given),/,i,0.9,-2.0,/,/
COc1ccccc1/C=C\C(=O)NCC(=O)N/N=C/c1cccc(OC)c1O,8.2,i,-2.4,21.4,/,/
Cn1c(=O)c2c(-c3ccccc3)n(-c3ccc(N)cc3)cc2n(C)c1=O,/,i,45.2*,/,24.1,9.3
CCOc1ccc(-c2cc(C(=O)OC)nc3c2c(=O)n(C)c(=O)n3C)cc1,-1.4,i,-4.9,14.8,/,/
Cc1cc[n+](-c2[nH]c(=O)sc2/C=N/N=C(\[O-])c2ccncc2)cc1C,-20.3,i,1.7,8.9,/,/
COc1cccc(C(=O)NC(=S)Nc2ccccc2N2CCCC2)c1,-6.6,i,-6.5,17.3,/,/
CC(C)C[C@@H](NC(=O)C1CCC(CNC(=O)[C@H](Cc2ccccc2)NC(=O)OC(C)(C)C)CC1)C(=O)O (stereo not given in full),2.9,i,2.4,/,/,/
COc1ccc(-n2c(C)c(C(C)=O)c(C(C)=O)c2C)cc1,3.1,i,2.7,-2.4,/,/
COc1ccc(CNC(=O)C2(C)Cc3c(-c4ccc(N(C)C)cc4)ccnc3O2)cc1OC (stereo not given),/,i,0.4,/,/,/
COc1ccc(C(=O)Nc2cccc3c2CCCC3)cc1OC,0.8,i,1.6,20.2,/,/
Cc1cc(C)c2cc(C#N)c(SCC(=O)Nc3cc(C)on3)nc2c1,-0.1,i,50.3*,5.3,-14.4,5.7

# Screening data from PubChem.
